From PubChem
The list is not random: actives were taken first. Their share in the collection is about 1.7%.
EBNA-1 inhibitor – blocks EBNA-1 binding to DNA. EBNA-1 DNA binding, fluorescence polarization. inhibition, % at 14.8 µM. 300,000 tested, 0.34% active; in the data active means inhibition above about 28%
ZTA DNA inh – ZTA (EBV) inhibition in EBNA-1 counter-screen; ZTA-DNA binding, fluorescence polarization; inhibition, % at 11 µM; 320,000 tested, 0.15% active; in the data active means inhibition above about 33%
Target sequence (P03206 whole entry, looked up): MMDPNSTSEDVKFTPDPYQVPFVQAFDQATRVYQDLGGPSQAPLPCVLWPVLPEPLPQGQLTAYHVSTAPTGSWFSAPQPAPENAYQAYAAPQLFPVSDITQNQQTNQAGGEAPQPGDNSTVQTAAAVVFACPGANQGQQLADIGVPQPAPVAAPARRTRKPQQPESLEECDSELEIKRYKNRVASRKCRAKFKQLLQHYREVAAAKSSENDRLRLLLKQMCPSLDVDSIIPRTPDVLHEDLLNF
UBC13 polyUb – blocks human UBC13 polyubiquitin chain formation; P61088; TR-FRET; inhibition, % at 20 µM; 330,000 tested, 0.47% active; AID 485273; in the data active means inhibition above about 45%, passing the limit was not always enough
Target sequence (P61088 whole entry, looked up): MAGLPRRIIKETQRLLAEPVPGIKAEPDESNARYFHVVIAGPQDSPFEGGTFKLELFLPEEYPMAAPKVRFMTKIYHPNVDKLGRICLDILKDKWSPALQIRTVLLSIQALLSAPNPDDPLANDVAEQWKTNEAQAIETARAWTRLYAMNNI
Apaf-1 inh – human Apaf-1 inhibition | reconstituted apoptosome caspase-3 activity, DEVD-Rh110 fluorescence | AID 489030 | O14727 | 330,000 tested, 0.71% active | inhibition, % at 20 µM; active means inhibition of at least 40% at 20 µM;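 further: plate controls were DMSO wells for no effect and DEVD-CHO caspase inhibitor wells for full effect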
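System – cell-free apoptosome with Apaf-1, procaspase-3 and caspase-9 · Buffer or medium – pH 7.5 Hepes buffer with CHAPS, BSA, DTT · Also added – cytochrome c with DEVD-Rh110 · Times – 30 min compound preincubation, 50 min activation, room temperature · Technique – Rh110 fluorescence intensity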
PREPL inhibitor – human PREPL enzyme inhibition. recombinant PREPL, fluorescence polarization activity-based probe. inhibition, % at 5.96 µM. 320,000 tested, 0.68% active;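 further: 0% = enzyme with DMSO and 100% = wells lacking enzyme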
PREPL confirm – human PREPL inhibition, confirmation. 2,000 tested, 67% active. AID 2803. inhibition, % at 5.96 µM. recombinant PREPL, fluorescence polarization activity probe. shares compounds with PREPL inhibitor;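 further: 0% = protein with DMSO and 100% = wells lacking protein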
Starred values were filed as active, the others as inactive; . = no result given. Unless noted, no stated cut-off is given here; in the data, active means inhibition above about 43%; inactive means the rest.

SMILES | EBNA-1 inhibitor | ZTA DNA inh | UBC13 polyUb | Apaf-1 inh | PREPL inhibitor | PREPL confirm
C#CCOCCOCCOCCNc1nc(N2CCN(C(=O)[C@H](CCC(=O)O)n3cc(C(N)Cc4ccc(O)cc4)nn3)CC2)nc(N2CCN(C(=O)[C@H](Cc3cc4ccccc4[nH]3)n3cc(C(N)CC(C)C)nn3)CC2)n1 (stereo not given in full) | 4 | 7 | 20 | 5 | 46* | 38
COc1cccc(/C=N/NC(=O)Cn2ccnc2C)c1 | 2 | 4 | 13 | -4 | 1 | .
Cc1ccc(NC(=O)CN(C)C(=O)c2cccnc2Nc2cccc(C(F)(F)F)c2)cc1 | -6 | 2 | -2 | 26 | 0 | .
Cc1ccc2nc(C)c(C(=O)NN=C3CCN(C)CC3)n2c1 | 7 | 0 | -6 | -13 | 0 | .
COC(=O)C1C(O)C(C)C(O)C(C)(O)/C=C\C=C(/C)C(=O)Nc2c(C)c(OC(C)=O)c3c(c2O)C(=O)C(C)=C2OCOC(=C23)/C(C)=C/C(C)(O)C(O)C(C)C1O (stereo not given) | 16 | 10 | -25 | 35 | 3 | .
CCN(CC)S(=O)(=O)c1cc(NC(=O)CSc2nnc(N)s2)ccc1C | . | -18 | 0 | -5 | 1 | .
CN(C)c1ccc(C(CNC(=O)c2ccccc2)c2c[nH]c3ccccc23)cc1 (stereo not given) | -7 | 4 | -4 | 2 | 51* | 59*
CC(C)NC(=O)c1ccc(NC(=O)CC2SC(N3CCCCC3)=NC2=O)cc1 (stereo not given) | . | -13 | 2 | -6 | 80* | 18
COCCCNC(=O)Cn1c(=O)n(CC(=O)NCCc2ccc(OC)c(OC)c2)c(=O)c2sccc21 | 5 | 2 | -2 | -22 | 3 | .
COc1ccc(-c2oc3ncn(CCN4CCOCC4)c(=N)c3c2-c2ccc(OC)cc2)cc1 | 1 | -10 | 21 | 37 | 48* | 35
Oc1ccc(/C=N/Nc2nc(-c3cccnc3)nc3ccccc23)c(O)c1 | -1 | 0 | -25 | -15 | 58* | 42
C/C(=N\NC(=O)c1ccc(CSc2nc(C)cc(C)n2)cc1)c1ccco1 | -8 | 1 | 10 | 12 | -9 | .
S=C(c1ccc(Br)cc1)N1CCCC1 | 3 | -2 | 3 | 3 | -7 | .
COc1cc(OC)cc(C(=O)NCCSc2c[nH]c3ccccc23)c1 | -5 | 3 | 5 | -11 | -9 | .
C[C@H](CO)N1C[C@H](C)[C@@H](CN(C)C(=O)Nc2ccc(C(F)(F)F)cc2)Oc2ccc(NS(=O)(=O)c3cn(C)cn3)cc2C1=O | . | . | 8 | 10 | 47* | 38
COc1ccc(-c2cn(Cc3ccc4c(c3)C(=O)c3ccccc3C4=O)nn2)cc1 | -2 | -4 | -6 | 1 | 48* | 37
Cc1ccc(C)c(Nc2cc(C)nc3ccccc23)c1 | -3 | -14 | 3 | -1 | 44* | 38
Cc1ccc(-n2c(C)cc(C3N=C(N)Nc4nc5ccccc5n43)c2C)c(C)c1 (stereo not given) | -5 | -11 | 9 | 22 | -41 | .
COc1ccc2c(c1)c(C)cc[n+]2Cc1ccccc1 | . | . | 6 | 2 | . | .
COc1ccc(C2c3ccc4ccccc4c3Oc3ncn(CCN4CCOCC4)c(=N)c32)cc1OC (stereo not given) | 4 | 6 | -2 | 18 | 46* | 36
CC(C)CN(C(=O)COC(=O)c1ccc(-c2ccccc2)cc1)C1CCS(=O)(=O)C1 (stereo not given) | -9 | 10 | -5 | 13 | 48* | 40
CC1CCCN(Cc2c(O)ccc3c(=O)c(-c4nc5ccccc5s4)c(N)oc23)C1 (stereo not given) | -1 | 0 | 20 | 16 | 65* | 62*
COc1ccc(C)cc1NS(=O)(=O)c1ccc(NS(=O)(=O)c2ccc(NC(C)=O)cc2)cc1 | -16 | -9 | -2 | 6 | 19 | .
CN1CCN(c2ccc(NC(=O)COc3cccc4ccccc34)cc2)CC1 | -8 | -2 | 13 | 10 | 55* | 57*
CCc1ccc(C(=O)CCC(=O)Nc2ccc(OC)c(S(=O)(=O)N3CCCCC3)c2)cc1 | . | 5 | 7 | 11 | 18 | .
O=C(O)c1cccc2c1C(=O)N(CC1CCCO1)C2 (stereo not given) | -16 | -2 | 2 | 1 | 10 | .
O=Cc1ccccc1OCCOc1ccc([N+](=O)[O-])cc1 | 5 | -5 | -12 | 15 | 43* | 40
CN1CCN(c2ccc(NC(=O)COc3ccc4ccccc4c3)cc2)CC1 | 2 | -17 | 8 | 9 | 52* | 58*
